ChEMBL document CHEMBL4130623, “Discovery of Highly Potent Pinanamine-Based Inhibitors against Amantadine- and Oseltamivir-Resistant Influenza A Viruses” (J Med Chem, 2018)
The source made the active and inactive calls.

Legend:
Influenza A virus [1] = assay: Antiviral activity against Influenza A virus (A/PR/8/34 (H1N1)) infected in MDCK cells assessed as inhibition of virus yield dosed at -1 to 2 hrs post infection and measured after 24 hrs; type: functional, organism-based; conditions: A/Puerto Rico/8/1934(H1N1)
Outline: (§1)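 Confluent MDCK cells were infected with 100 TCID50 virus and adsorbed 1 h at 4 °C (adsorption defined as -1 h), then washed. Compound at 10 µM was present only during the stated interval, then washed out with PBS. Cells were kept in medium with 1.5 µg/mL TPCK-trypsin at 37 °C. After 24 h, plates were freeze-thawed and supernatant yield was titrated by TCID50.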

Influenza A virus [2] = assay: Antiviral activity against Influenza A virus (A/PR/8/34 (H1N1)) infected in MDCK cells assessed as inhibition of virus yield dosed at 0 to 2 hrs post infection and measured after 24 hrs; type: functional, organism-based; conditions: A/Puerto Rico/8/1934(H1N1); outline: as §1
[3] = target: Hemagglutinin (Influenza A virus (strain A/Aichi/2/1968 H3N2)) (UniProt P03437); assay: (§2) Inhibition of Influenza A virus A/Aichi/2/68 (H3N2) HA2-mediated hemolysis preincubated with virus for 30 mins followed by chicken red blood cells addition measured after 30 mins by spectrophotometric analysis; conditions: Influenza A virus (A/Aichi/2/1968(H3N2))
Outline: (§3)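 Virus (100 µL) was incubated with two-fold serial compound dilutions in PBS for 30 min at 37 °C. An equal volume of chicken red blood cells in citric acid-sodium citrate (pH 5.0) was added and incubated 30 min at 37 °C, then centrifuged at 400 × g. Supernatant absorbance was read at 540 nm, with mock-infected background subtracted. IC50 is the concentration giving 50% hemolysis inhibition. Two independent experiments were run.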

Hemagglutinin = Hemagglutinin (Influenza A virus (strain A/Aichi/2/1968 H3N2), UniProt P03437); assay: as §2; set-up: species or system Influenza A virus (A/Aichi/2/1968(H3N2)); outline: as §3
Influenza A virus [4] = assay: Antiviral activity against Influenza A virus (A/Guangzhou/GIRD/07/2009 (H1N1)) infected in MDCK cells assessed as reduction in virus-induced cytopathic effect after 48 hrs by microscopic analysis; type: functional, organism-based
Outline: (§4)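 MDCK monolayers (5×10^4 cells/well, grown 24 h) were rinsed twice, infected with 100 TCID50 virus for 2 h at 37 °C in 5% CO2, and the inoculum was removed. Two-fold serial compound dilutions in DMEM with 1.5 µg/mL trypsin were added and incubated 48 h at 34 °C. CPE percentage was scored by microscope and EC50 fitted by non-linear regression.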

H3N2 subtype = assay: Antiviral activity against Influenza A virus (A/Aichi/2/68 (H3N2)) infected in MDCK cells assessed as reduction in virus-induced cytopathic effect after 48 hrs by microscopic analysis; type: functional, organism-based; conditions: A/Aichi/2/1968(H3N2); outline: as §4
Influenza A virus [5] = assay: Antiviral activity against Influenza A virus (A/California/07/2009(H1N1)) infected in human A549 cells assessed as reduction in plaque area after 3 days post infection by crystal violet-staining based assay; type: functional, organism-based; conditions: A549, 72 h
Outline: (§5)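 A549 monolayers were infected at 0.01 MOI for 1 h at 37 °C, then washed twice with PBS. Cells were overlaid with 1% agar DMEM containing compound, 2 µg/mL trypsin and 0.3% BSA. Two to three days post-infection, monolayers were fixed and stained with 0.1% crystal violet.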

Influenza A virus [6] = assay: Antiviral activity against Influenza A virus (A/duck/Guangdong/1/1996 (H7N3)) infected in MDCK cells assessed as reduction in virus-induced cytopathic effect after 48 hrs by microscopic analysis; type: functional, organism-based; outline: as §4
Influenza A virus [7] = assay: Antiviral activity against Influenza A virus (A/WSN/33 (H1N1)) infected in MDCK cells assessed as reduction in virus-induced cytopathic effect after 48 hrs by microscopic analysis; type: functional, organism-based; conditions: A/WSN/1933(H1N1); outline: as §4
Influenza A virus [8] = assay: Antiviral activity against Influenza A virus (A/duck/HK/Y280/97 (H9N2)) infected in MDCK cells assessed as reduction in virus-induced cytopathic effect after 48 hrs by microscopic analysis; type: functional, organism-based; outline: as §4
Influenza A virus [9] = assay: Antiviral activity against Influenza A virus (A/Texas/04/2009(H1N1)) infected in human A549 cells assessed as reduction in plaque area after 3 days post infection by crystal violet-staining based assay; type: functional, organism-based; conditions: A549, 72 h; outline: as §5
[10] = target: Hemagglutinin (Influenza A virus (A/Puerto Rico/8/1934(H1N1))) (UniProt P03452); assay: Inhibition of Influenza A virus A/PR/8/34 HA2-mediated hemolysis preincubated with virus for 30 mins followed by chicken red blood cells addition measured after 30 mins by spectrophotometric analysis; outline: as §3
Chain of Hemagglutinin (Influenza A virus (A/Puerto Rico/8/1934(H1N1))) (P03452 whole entry, the tested form may be a part): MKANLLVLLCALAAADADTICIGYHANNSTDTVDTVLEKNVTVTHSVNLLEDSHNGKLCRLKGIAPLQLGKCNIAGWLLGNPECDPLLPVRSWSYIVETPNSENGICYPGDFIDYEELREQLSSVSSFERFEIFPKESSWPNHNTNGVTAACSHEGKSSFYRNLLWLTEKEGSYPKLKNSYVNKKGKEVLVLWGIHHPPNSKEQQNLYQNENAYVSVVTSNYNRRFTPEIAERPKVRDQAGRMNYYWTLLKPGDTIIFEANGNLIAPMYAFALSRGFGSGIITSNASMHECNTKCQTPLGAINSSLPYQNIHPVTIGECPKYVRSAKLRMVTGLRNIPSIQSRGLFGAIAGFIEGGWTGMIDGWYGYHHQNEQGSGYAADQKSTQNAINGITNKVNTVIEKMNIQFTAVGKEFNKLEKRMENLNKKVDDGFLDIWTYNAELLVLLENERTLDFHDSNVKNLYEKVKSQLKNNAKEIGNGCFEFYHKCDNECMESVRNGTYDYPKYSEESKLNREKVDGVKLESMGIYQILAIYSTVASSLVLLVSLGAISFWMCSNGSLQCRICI

Influenza A virus [11] = assay: Antiviral activity against Influenza A virus (A/HK/68(H3N2)) infected in MDCK cells assessed as reduction in virus-induced cytopathic effect after 48 hrs by microscopic analysis; type: functional, organism-based; outline: as §4
Influenza A virus [12] = assay: Antiviral activity against Influenza A virus (A/HK/68) by CCK-8 reagent based assay; type: functional, organism-based
Influenza A virus [13] = assay: Antiviral activity against Influenza A virus (A/PR/8/34 (H1N1)) infected in MDCK cells assessed as reduction in virus-induced cytopathic effect after 48 hrs by microscopic analysis; type: functional, organism-based; conditions: A/Puerto Rico/8/1934(H1N1); outline: as §4
[14] = target: Hemagglutinin (Influenza A virus (A/Puerto Rico/8/1934(H1N1))) (UniProt P03452); assay: Inhibition of Influenza A virus A/PR/8/34 HA1 domain assessed as reduction in virus-induced aggregation of chicken erythrocytes at 0.75 to 1500 uM incubated for 1 hr with virus followed by transfer of compound-virus preparation to chicken erythrocytes solution measured after 40 mins
Outline: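 Two-fold serial compound dilutions in PBS were mixed with an equal volume of virus and incubated 1 h. The mixture was added to an equal volume of fresh 0.5% chicken red blood cells in Alsever's solution. After 40 min at room temperature, erythrocyte aggregation was read visually.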

[15] = Cytotoxicity against MDCK cells assessed as change in cell morphology after 48 hrs by microscopic analysis; type: cell-based, Canis lupus familiaris; conditions: dog
Outline: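 MDCK monolayers (5×10^4 cells/well, 24 h) were rinsed twice with PBS and exposed to two-fold serial compound dilutions in DMEM for 48 h. Wells were examined by microscope. The concentration giving minimal change in cell morphology was taken as the minimum cytotoxic concentration (MCC).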

Influenza A virus [16] = assay: Antiviral activity against Influenza A virus (A/WSN/33) by CCK-8 reagent based assay; type: functional, organism-based; conditions: A/WSN/1933(H1N1)

Structure (SMILES): C[C@@H]1C2CC(C[C@H]1NCc1sccc1C1CC1)C2(C)C (single isomer, unassigned)
- inhibition (Influenza A virus [1]): Active
- inhibition (Influenza A virus [2]): Active
- inhibition [3]: Dose-dependent effect
- IC50 (Hemagglutinin): 1230 nM
- EC50 (Influenza A virus [4]): 300 nM
- EC50 (H3N2 subtype): 4550 nM
- EC50 (Influenza A virus [5]): 340 nM
- EC50 (Influenza A virus [6]): 4580 nM
- EC50 (Influenza A virus [7]): 1480 nM
- EC50 (Influenza A virus [8]): 6790 nM
- EC50 (Influenza A virus [9]): 100 nM
- inhibition [10]: Dose-dependent effect
- EC50 (Influenza A virus [11]): 5380 nM
- Activity (Influenza A virus [12]): Active
- EC50 (Influenza A virus [13]): 2230 nM
- inhibition [14]: inactive
- MCC at 48 h [15]: 25 µM
- Activity (Influenza A virus [16]): Active
